Assay results of several laboratories.
Lines come from different studies, so protocols differ.
Target: Tyrosine-protein kinase CSK (CSK, Homo sapiens, UniProt P41240)

| SMILES | assay | test system | conditions | endpoint | value |
| --- | --- | --- | --- | --- | --- |
| CNC(=O)c1cc(Oc2ccc(NC(=O)Nc3ccc(Cl)c(C(F)(F)F)c3)cc2)ccn1 | enzyme activity, inhibitor | – | 0.3 µM | inhibition | -7% |
| C[C@@H]1CN(c2cc(-c3nn(C)c4ccc(OC5(C)CC5)cc34)ncn2)C[C@H](C)O1 | cell-free assay, competition with immobilised ligand | – | 1 µM | remaining binding | 100% |
| Cc1ccc(NC(=O)c2ccc(C)c(C(F)(F)F)c2)cc1C#Cc1nn(C2CCC(O)CC2)c2ncnc(N)c12 (centres unmarked) | cell-free assay, inhibitor | – | 10 µM | remaining signal | -1% |
| COc1cc2ncnc(Nc3ccc(Oc4ccccc4)cc3C)c2cc1OC | enzyme activity, inhibitor | – | 1 µM | inhibition | 91% |
| CO[C@@H](C)c1c(Nc2ccc([C@H](N(C)C(=O)C3CCS(=O)(=O)CC3)C(F)(F)F)cc2)cnc2cc(Cl)nn12 | cell-free assay, competition with immobilised ligand | – | 1 µM | remaining binding | 100% |
| Cn1c(=O)n(-c2ccc(C(C)(C)C#N)cc2)c2c3cc(-c4cnc5ccccc5c4)ccc3ncc21 | enzyme activity, inhibitor | – | 10 µM | remaining activity | 100% |
| CC(C)(C)C(=O)c1sc(NC2CCCCC2)nc1N | enzyme activity, inhibitor | – | 10 µM | remaining activity | 98% |
| CC(=O)N1CCC(c2ccc(C(=O)NC(=N)N)cc2C(F)(F)F)CC1 | cell-free assay, competition with immobilised ligand | – | 1 µM | remaining binding | 100% |
| Cc1ccc(Nc2nccc(N(C)c3ccc4c(C)n(C)nc4c3)n2)cc1S(N)(=O)=O | enzyme activity, inhibitor | – | 0.3 µM | inhibition | -6% |
| CNC(=O)c1ccc(Nc2ncc(C(F)(F)F)c(NCc3nccnc3N(C)S(C)(=O)=O)n2)cc1 | cell-free assay, competition with immobilised ligand | – | 0.1 µM | remaining binding | 100% |
| Cc1ccc(C(=O)NCc2ccsc2)cc1C#Cc1cn(C(C)C)c2ncnc(N)c12 | enzyme activity, inhibitor | – | 1 µM | activity vs control | 26% |
| CCN(CC)CCNC(=O)c1c(C)[nH]c(/C=C2\C(=O)Nc3ccc(F)cc32)c1C | enzyme activity, inhibitor | – | 0.3 µM | inhibition | -8% |
| Cc1cnc(NC2CCOCC2)nc1-n1cnc(C(=O)NC(CN)c2cc(F)cc(Cl)c2)c1 (centres unmarked) | enzyme activity, inhibitor, radiometric | – | 1 µM | remaining activity | 110% |
| O=C1Nc2ccc(Cl)cc2C1=Cc1cc(Cl)c(O)c(Cl)c1 | enzyme activity, inhibitor | – | 0.5 µM | remaining activity | 85% |
| COc1cc(Cl)c(C(=O)N[C@@H](CN[C@H]2CC[C@@H](N)CC2)Cc2ccc(C#N)cc2)cc1-c1ccc(CN[C@H](C)c2ccc(C)cc2)o1 | enzyme activity, inhibitor | – | 1 µM | remaining activity | 99% |
| Cn1nc(C(=O)NCc2ccc(C(=O)O)cc2)cc1-c1ccc2[nH]ccc2c1 | cell-free assay, competition with immobilised ligand | – | 0.1 µM | remaining binding | 94% |

| SMILES | assay | test system | conditions | endpoint | value |
| --- | --- | --- | --- | --- | --- |
| FC(F)(F)Oc1cccc(-c2cnc3ccc(-c4ccncc4)nn23)c1 | enzyme activity, inhibitor, radiometric | – | 1 µM | activity vs control | 97% |
| CS(=O)(=O)CCNCc1ccc(-c2ccc3ncnc(Nc4ccc(OCc5cccc(F)c5)c(Cl)c4)c3c2)o1 | enzyme activity, inhibitor | – | 0.5 µM | remaining activity | 106% |
| Cc1sc(C(=O)NC2COC2)cc1-n1cc(NC(=O)Nc2c(F)cccc2Cl)cn1 | enzyme activity, inhibitor | – | 10 µM | remaining activity | 98% |
| O=C1NC(=O)c2cc(Nc3ccc(F)cc3)c(Nc3ccc(F)cc3)cc21 | enzyme activity, inhibitor | – | 0.5 µM | remaining activity | 92% |
| CN(c1ncccc1CNc1nc(Nc2ccc3c(c2)CC(=O)N3)ncc1C(F)(F)F)S(C)(=O)=O | enzyme activity, inhibitor | – | 1 µM | inhibition | 29.1% |
| Nc1ncnc2occ(-c3ccc(NC(=O)Nc4cc(C(F)(F)F)ccc4F)cc3)c12 | enzyme activity, inhibitor | – | 20 µM | remaining activity | 2% |
| O=C(CSc1nc2nccnc2c(=O)n1CCc1ccccc1)Nc1nccs1 | enzyme activity, inhibitor | – | 10 µM | inhibition | 6% |
| COc1cc(Nc2cnc(C#N)c(O[C@H](C)CN(C)C)n2)ncc1-c1cnn(C)c1 | enzyme activity, inhibitor, radiometric | – | 10 µM | remaining activity | 94% |
| Cc1nc(N2CC[C@@H](O)C2)ncc1-c1cc(C(F)(F)F)cc2[nH]ncc12 | cell-free assay, competition with immobilised ligand | – | 1 µM | remaining binding | 100% |
| CC(C)(C)c1nc2c(s1)c1nc(N)ncc1c1ccc(NS(=O)(=O)c3c(F)cccc3F)c(F)c12 | enzyme activity, inhibitor, radiometric | – | 1 µM | remaining activity | 87% |
| Cc1ccc(C(=O)Nc2ccc(CN3CCN(C)CC3)c(C(F)(F)F)c2)cc1C#Cc1cnc2cccnn12 | enzyme activity, inhibitor | – | 23.5 nM | remaining activity | 15% |
| N#CCCc1ccc2c(c1)-c1[nH]c3ccc([N+](=O)[O-])cc3c1CC(=O)N2 | cell-free assay | – | 0.5 µM | remaining signal | 96.3% |
| Cn1cc(Cl)c2c(Oc3c(F)cc(Nc4cc(Cl)nc(N)n4)cc3F)ccnc21 | cell-free assay, competition with immobilised ligand | – | 0.1 µM | remaining binding | 100% |
| COc1cc(/C=C/C(=O)CC(=O)/C=C/c2ccc(O)c(OC)c2)ccc1O | enzyme activity, inhibitor | – | 1 µM | activity vs control | 78% |
| C[C@H](c1cccc(C#N)c1)n1cc(Cl)cc(C(N)=O)c1=N | cell-free assay, competition with immobilised ligand | – | 1 µM | remaining binding | 100% |
| CCN1CCN(Cc2ccc(NC(=O)c3ccc(C)c(Oc4ccnc5[nH]ccc45)c3)cc2C(F)(F)F)CC1 | target engagement in cells, inhibitor, chemoproteomics | A-375 | 0.5 µM | inhibition | -14.9% |
